In the library only some 2.3% were active in any assay of this set; here they are far more common.
TRPC6 activator – activates the mouse TRPC6 cation channel. Q61143. B-score at 10 µM. 310,000 tested, 0.13% active. HEK293-TRPC6 membrane potential dye fluorescence; stronger effect = higher value;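 active means B-score of the integrated fluorescence ratio above library mean plus 3 SD, and starting fluorescence ratio within library mean plus 5 SD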;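 further: higher score means more depolarization so channel activation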
TRPC4 agonist – TRPC4 (mouse) channel activation; Q9QUQ5; HEK293 TRPC4beta/mu-opioid, Fluo4 calcium fluorescence; stronger effect = higher value; 310,000 tested, 0.49% active; AID 2237; B-score at 10 µM;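 active means B-score above 5 SD of library B-scores, and initial fluorescence ratio not above library mean plus 5 SD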;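 further: positive B-score marks a calcium rise read as TRPC4 activation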
Target sequence (Q9QUQ5 whole entry, looked up): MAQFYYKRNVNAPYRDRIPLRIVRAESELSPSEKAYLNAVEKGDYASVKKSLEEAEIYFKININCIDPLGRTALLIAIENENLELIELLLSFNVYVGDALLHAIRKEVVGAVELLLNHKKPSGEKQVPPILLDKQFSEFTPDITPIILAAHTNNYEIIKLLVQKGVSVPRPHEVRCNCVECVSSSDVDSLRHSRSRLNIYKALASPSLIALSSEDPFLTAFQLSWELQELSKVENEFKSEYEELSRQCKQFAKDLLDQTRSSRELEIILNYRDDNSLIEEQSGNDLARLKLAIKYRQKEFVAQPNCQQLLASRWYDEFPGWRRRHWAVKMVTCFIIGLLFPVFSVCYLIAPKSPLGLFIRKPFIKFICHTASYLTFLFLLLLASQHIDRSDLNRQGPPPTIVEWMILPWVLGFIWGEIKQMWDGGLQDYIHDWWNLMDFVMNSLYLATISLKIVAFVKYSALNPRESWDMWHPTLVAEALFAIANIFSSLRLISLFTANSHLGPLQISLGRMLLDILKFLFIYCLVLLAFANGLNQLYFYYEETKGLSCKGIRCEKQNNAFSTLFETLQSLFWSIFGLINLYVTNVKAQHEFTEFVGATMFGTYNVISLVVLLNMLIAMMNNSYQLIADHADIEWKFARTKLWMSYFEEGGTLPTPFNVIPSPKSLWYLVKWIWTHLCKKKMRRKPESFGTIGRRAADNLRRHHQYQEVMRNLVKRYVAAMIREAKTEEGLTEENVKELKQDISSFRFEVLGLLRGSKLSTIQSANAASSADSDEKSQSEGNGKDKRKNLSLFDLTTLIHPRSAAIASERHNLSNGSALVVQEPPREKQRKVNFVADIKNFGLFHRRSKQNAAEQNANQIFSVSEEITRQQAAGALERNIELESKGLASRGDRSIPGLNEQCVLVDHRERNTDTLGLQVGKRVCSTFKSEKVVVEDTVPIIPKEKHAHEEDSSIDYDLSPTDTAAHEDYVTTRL
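Assay system – TRPC4beta and mu-opioid receptor HEK293 stable cells · Measured by – Fluo4 fluorescence, kinetic · Schedule – dye loading 45 min room temperature, 110 s kinetic read · Read-out – B-scored integrated calcium fluorescence ratio · Controls – buffer and maximal DAMGO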
TRPC6 inh – blocks the mouse TRPC6 cation channel; HEK293-TRPC6, membrane potential dye, ACh-evoked depolarization; stronger effect = lower value; B-score at 10 µM; 310,000 tested, 1.1% active; AID 2553;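 active means B-score under library mean minus 3 SD, initial fluorescence not abnormally high, positive integrated signal ratio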;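 further: B-score derived from integrated fluorescence ratio over the kinetic read; more negative B-score means stronger inhibition of depolarization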
TRPC4 inh – TRPC4 (mouse) channel inhibition | HEK293 TRPC4beta/mu-opioid, DAMGO-evoked Fluo4 calcium flux; stronger effect = lower value | B-score at 10 µM | 300,000 tested, 0.39% active;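 active means B-score over 3 SD under the library average, no early fluorescence shift, positive overall ratio signal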
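Assay system – HEK293 line stably carrying TRPC4beta and mu-opioid receptor · Doses – single dose · Detection – Fluo4 calcium-dye fluorescence, kinetic read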
TRPC4 PAM – allosterically enhances the mouse TRPC4 cation channel. 310,000 tested, 0.42% active. B-score at 10 µM. HEK293 TRPC4beta/mu-opioid, DAMGO EC20, Fluo-4 Ca2+ flux; stronger effect = higher value;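 active means B-score of calcium response area above 5 SD of library B-scores, with initial fluorescence ratio within 5 SD of library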;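 further: B-score of integrated fluorescence ratio over time as area under calcium response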
TRPC4 sel inh 2 – second selectivity test of TRPC6 inhibitors: effect on mouse TRPC4 | shares compounds with TRPC6 inh | HEK293 TRPC4/MOR, membrane potential dye fluorescence; channel activated by saturating DAMGO dose | inhibition, % at 10 µM | 920 tested, 42% active;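 active means compounds whose fluorescence signal differed from control wells by over 3 SD, either direction, in both duplicate plates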
TRPC4 spec – selectivity of TRPC6 inhibitors: effect on mouse TRPC4; shares compounds with TRPC6 inh; HEK293 TRPC4/mu-opioid, membrane potential fluorescence; activity change, negative = inhibition, % at 10 µM; 920 tested, 61% active;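 active means rise or fall in signal beyond 3 SD of buffer-only wells in both replicate plates, either sign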;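 further: integrated kinetic ratio of fluorescence range over baseline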
HEK293 MPD ctr 2-1 – second counter-screen for TRPC6 inhibitors: parental HEK293 cells | signal change vs control, % at 10 µM | shares compounds with TRPC6 inh | 920 tested, 31% active | parental HEK293 membrane potential dye fluorescence; maximal acetylcholine challenge after compound addition;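 active means membrane potential signal moving either way by over 3 SD of the maximum-effect control, in both duplicate plates, meaning non-specific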
HEK293 MPD ctr-1 – counter-screen for TRPC6 inhibitors: effect in parental HEK293 cells. shares compounds with TRPC6 inh. parental HEK293 membrane potential dye fluorescence. membrane potential signal change, % at 10 µM. 920 tested, 60% active;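 active means membrane potential signal shifting up or down by more than 3 SD of buffer-only wells, on both duplicate plates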
HEK293 MPD ctr-2 – counter-screen for TRPC6 modulators: effect in parental HEK293 cells; 2,400 tested, 51% active; membrane potential signal change, % at 10 µM; membrane potential dye fluorescence; shares compounds with TRPC6 inh;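 active means membrane potential signal moves up or down beyond 5 SD from buffer-only wells, on both duplicate plates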
HEK293 MPD ctr 2-2 – second counter-screen for TRPC6 modulators: effect in parental HEK293 cells; shares compounds with TRPC6 inh; membrane potential dye fluorescence; after compound, maximal acetylcholine stimulation; inhibition, % at 10 µM; 2,400 tested, 14% active; AID 488926;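 active means membrane potential signal drops by more than 5 SD from the mean control signal, in both duplicate plates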;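 further: plate controls were acetylcholine ECmax control wells for no effect and buffer only wells for full effect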
TRPC4/MOR mod – mouse TRPC4 off-target activity of TRPC6 modulators | shares compounds with TRPC6 inh | HEK293 TRPC4/mu-opioid, membrane potential fluorescence | percent change from control (negative = decrease, positive = increase), % at 10 µM | 2,400 tested, 69% active;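 active means membrane potential signal moved up or down beyond 5 SD of buffer control wells, in both duplicate plates, actives on both sides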;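 further: plate controls were assay buffer wells for no effect and DAMGO maximal-effect wells for full effect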
TRPC4 ctr inh 2 – mouse TRPC4 off-target activity of TRPC6 modulators, second screen; inhibition, % at 10 µM; 2,400 tested, 55% active; shares compounds with TRPC6 inh; HEK293 TRPC4/mu-opioid, membrane potential dye fluorescence; stimulated with maximal-effect DAMGO;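 active means drop in membrane potential signal beyond 5 SD of the control wells in both duplicate plates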;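 further: TRPC4 counter screen for TRPC6 hits run under conditions tuned for TRPC6 not TRPC4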
TRPC6 inh conf – mouse TRPC6 inhibitor confirmation | shares compounds with TRPC6 inh | HEK293-TRPC6, membrane potential dye, ACh-evoked depolarization | AID 488960 | 3,300 tested, 43% active | inhibition, % at 10 µM;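 active means fluorescence ratio falls more than 5 SD below the full-stimulation control mean, in both duplicate runs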;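 further: integrated fluorescence ratio of peak minus minimum over baseline after agonist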
TRPC6 act confirm – mouse TRPC6 activator confirmation | shares compounds with TRPC6 inh | HEK293-TRPC6 membrane potential dye fluorescence, FDSS | activation, % at 10 µM | 2,800 tested, 11% active;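 active means ratio signal rise beyond 5 SD above unstimulated control wells' mean, seen in both duplicate runs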;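 further: plate controls were buffer EC0 wells for no effect and acetylcholine ECmax response for full effect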
Numbers without * were called inactive; i = inactive; · = not tested or not shown.

SMILES	TRPC6 activator	TRPC4 agonist	TRPC6 inh	TRPC4 inh	TRPC4 PAM	HEK293 MPD ctr-2	HEK293 MPD ctr 2-2	TRPC4/MOR mod	TRPC4 ctr inh 2	TRPC6 inh conf	TRPC6 act confirm	others
COc1ccc(-c2cc(=Nc3ccc(C)cc3)c3ccccc3o2)cc1	i	i	-8.8*	i	i	·	·	·	·	i	i	TRPC4 sel inh 2=i;TRPC4 spec=-12%*;HEK293 MPD ctr 2-1=i;HEK293 MPD ctr-1=i
Cc1cc(N(CCO)CCO)ccc1N=Nc1cc(F)ccc1F	i	i	-7*	i	i	·	·	·	·	63%*	i	TRPC4 sel inh 2=62%*;TRPC4 spec=-22%*;HEK293 MPD ctr 2-1=i;HEK293 MPD ctr-1=-454%*
COc1ccc(NC(=O)CCNS(=O)(=O)c2cccc3nonc23)c(OC)c1	i	i	i	i	i	·	·	·	·	·	·
CCN(CC)CCCNc1nc(-n2nc(C)cc2C)nc2sc3c(c12)CC(C)(C)OC3	i	i	-10*	i	i	·	·	·	·	57%*	i	TRPC4 sel inh 2=i;TRPC4 spec=-11%*;HEK293 MPD ctr 2-1=i;HEK293 MPD ctr-1=-204%*
CCn1ccnc1CN(C)C(=O)c1cc(COc2ccccc2SC)on1	i	i	-7.5*	i	i	·	·	·	·	i	·	TRPC4 sel inh 2=i;TRPC4 spec=4.0%*;HEK293 MPD ctr 2-1=i;HEK293 MPD ctr-1=7.0%*
C[C@@H]1C=CC(=O)O[C@@H]1c1ccc(Cl)cc1	i	i	i	i	i	·	·	·	·	·	·
C=CCNC(=O)C1CC1(c1ccc(C)cc1)c1ccc(C)cc1 (stereo unspecified)	i	i	i	i	i	·	·	·	·	·	·
Cc1csc(SCC(=O)Nc2cc(S(=O)(=O)N(C)C)ccc2C)n1	i	i	i	i	i	·	·	·	·	·	·
CCn1nccc1C(=O)Nc1ccc(C(=O)OC(C)C)cc1	i	i	i	i	i	·	·	·	·	·	·
COc1cccc(Nc2nc(NCC3CCCO3)c3ccccc3n2)c1 (stereo unspecified)	i	i	-11*	i	i	i	i	-22%*	74%*	58%*	i
CN(C)CCCNC(=O)C(=O)NCC1CCCO1 (stereo unspecified)	i	i	i	i	i	·	·	·	·	·	·
Cn1c(=O)c2c(nc(CN3CCc4ccccc4C3)n2Cc2ccccc2)n(C)c1=O	i	i	-5.7*	i	46*	i	i	109%*	68%*	i	·
Cc1cc(C)c2nc(N(CCCN(C)C)C(=O)c3ccc4c(c3)OCCO4)sc2c1	i	i	-8.2*	i	i	·	·	·	·	i	i	TRPC4 sel inh 2=i;TRPC4 spec=i;HEK293 MPD ctr 2-1=i;HEK293 MPD ctr-1=0.4%*
Cc1nc2c(c(C)nn2-c2ccccc2)c(C)c1CCC(=O)NCCCOC(C)C	i	i	i	i	i	·	·	·	·	·	·
COCCNC(=O)c1ccc2c(c1)C(=O)c1ccccc1-2	i	i	i	i	i	·	·	·	·	·	·
CNCCCOc1cccc(Oc2ccccc2)c1	i	i	-5.1*	i	10*	100%*	i	12%*	35%*	52%*	i
O=C(Cn1cnc([N+](=O)[O-])c1)NC1CCCC1	i	i	i	i	i	·	·	·	·	·	·
CC(C)CNCC(=O)N1c2ccccc2Sc2ccccc21	i	i	-5.7*	i	i	124%*	i	16%*	56%*	i	·
COc1cc(-c2nc3ccc(C)cn3c2Nc2ccc3c(c2)OCCO3)ccc1O	i	i	-8.4*	i	i	·	·	·	·	i	i	TRPC4 sel inh 2=54%*;TRPC4 spec=-11%*;HEK293 MPD ctr 2-1=i;HEK293 MPD ctr-1=-322%*
CC(=O)c1ccc(Nc2cc(C)nc3ccc(C)cc23)cc1	i	i	-9.5*	i	i	·	·	·	·	i	i	TRPC4 sel inh 2=77%*;TRPC4 spec=-12%*;HEK293 MPD ctr 2-1=14%*;HEK293 MPD ctr-1=-276%*
CCOC(=O)C1CCCN(C(=O)c2ccc(C)c([N+](=O)[O-])c2)C1 (stereo unspecified)	i	i	-5.8*	i	i	i	64%*	i	i	54%*	i
c1ccc(-c2cnnc(N3CCCCC3)n2)cc1	i	i	-6.9*	i	i	·	·	·	·	72%*	·	TRPC4 sel inh 2=i;TRPC4 spec=0.7%*;HEK293 MPD ctr 2-1=i;HEK293 MPD ctr-1=i
COc1ccc(NC(=O)C2CC3CCC2C3)c(OC)c1 (stereo unspecified)	i	i	i	i	i	·	·	·	·	·	·
CCC1CCCCN1CC(O)Cn1c2ccccc2n2c(=O)cc(C)c(C#N)c12 (stereo unspecified)	i	i	-7.8*	i	i	·	·	·	·	57%*	i	TRPC4 sel inh 2=78%*;TRPC4 spec=i;HEK293 MPD ctr 2-1=i;HEK293 MPD ctr-1=-153%*
COc1ccccc1C(=O)Nc1ccnn1C1CCN(CC2CC=CCC2)CC1 (stereo unspecified)	i	i	i	i	i	·	·	·	·	·	·
Cn1nnnc1N=N/C(=N/Nc1ccccc1)c1ccccc1	i	i	i	i	i	·	·	·	·	·	·
O=[N+]([O-])c1cc(-c2ccc(/C=N\n3cnnc3)o2)cc([N+](=O)[O-])c1	i	i	-6.2*	i	i	-234%*	63%*	-34%*	42%*	i	i
Cc1ccc2nc(N(CCCN(C)C)C(=O)c3ccc(S(=O)(=O)N(C)C)cc3)sc2c1	i	i	i	i	i	·	·	·	·	·	·
Clc1ccc(C2NCCc3sccc32)cc1 (stereo unspecified)	i	i	-5.9*	i	i	i	i	15%*	71%*	i	i

Compound activity deposited in PubChem BioAssay by Johns Hopkins Ion Channel Center.
